ChEMBL document CHEMBL3621051, “Design and synthesis of 4-benzyl-1-(2H)-phthalazinone derivatives as novel androgen receptor antagonists” (Eur J Med Chem, 2015)
Active and inactive are the calls of the source. The rule behind the calls is not given here.

Columns and labels:
[1] = target: T1, Androgen receptor (Homo sapiens) (UniProt P10275); assay: Agonist activity at wild type AR expressed in […] SC cells assessed as effect on cell proliferation by WST-8 assay; type: cell-based
T1 sequence (whole entry): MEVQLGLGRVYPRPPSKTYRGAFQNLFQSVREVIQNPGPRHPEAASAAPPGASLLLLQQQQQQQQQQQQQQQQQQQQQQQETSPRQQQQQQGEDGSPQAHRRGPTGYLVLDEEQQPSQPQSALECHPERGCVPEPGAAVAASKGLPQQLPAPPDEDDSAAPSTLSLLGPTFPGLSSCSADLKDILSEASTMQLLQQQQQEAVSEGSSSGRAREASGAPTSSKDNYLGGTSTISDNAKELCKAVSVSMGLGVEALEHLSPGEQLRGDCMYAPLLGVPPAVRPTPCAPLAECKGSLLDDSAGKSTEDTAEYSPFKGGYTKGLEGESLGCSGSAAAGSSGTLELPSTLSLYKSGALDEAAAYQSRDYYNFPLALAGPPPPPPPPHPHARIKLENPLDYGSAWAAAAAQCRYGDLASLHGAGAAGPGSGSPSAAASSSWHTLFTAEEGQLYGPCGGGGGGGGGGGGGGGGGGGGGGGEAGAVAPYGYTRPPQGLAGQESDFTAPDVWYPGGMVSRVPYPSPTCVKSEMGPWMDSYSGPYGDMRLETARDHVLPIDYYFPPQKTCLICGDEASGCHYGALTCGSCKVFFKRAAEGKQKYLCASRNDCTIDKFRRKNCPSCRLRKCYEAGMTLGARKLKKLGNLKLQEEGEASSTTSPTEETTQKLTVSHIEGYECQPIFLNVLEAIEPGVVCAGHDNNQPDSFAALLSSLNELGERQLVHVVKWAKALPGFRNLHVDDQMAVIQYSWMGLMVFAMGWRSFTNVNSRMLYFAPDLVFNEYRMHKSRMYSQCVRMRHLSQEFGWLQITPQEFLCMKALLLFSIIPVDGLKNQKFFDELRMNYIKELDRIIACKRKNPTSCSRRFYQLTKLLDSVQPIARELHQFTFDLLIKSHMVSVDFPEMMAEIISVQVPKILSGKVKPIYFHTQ

PC-3 = assay: Cytotoxicity against androgen-independent human PC3 cells assessed as inhibition of cell proliferation after 3 days by WST-8 assay; type: functional, cell-based
Androgen receptor = target: T2, Androgen receptor (Homo sapiens, UniProt P10275); assay: Displacement of [3H]-DHT from human GST fused AR-LBD (627 to 919 amino acids) transfected in Escherichia coli HB 101 after 15 hrs by liquid scintillation counting assay
T2 sequence (P10275 whole entry): T1 sequence (whole entry)
Method in brief: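 Crude sonicated lysate in TEGDM was diluted to 0.3-0.5 mg/mL protein. Incubation was in the dark at 4°C for 15 h with 4 nM [3H]-DHT and 1 µM triamcinolone acetonide (final). Free ligand was removed with dextran/γ-globulin-coated charcoal, and the supernatant counted by liquid scintillation; ≥duplicate.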

SMILES: O=c1[nH]nc(Cc2ccccc2)c2ccccc12
- Activity [1]: inactive

SMILES: O=C(O)c1ccccc1Cc1n[nH]c(=O)c2ccccc12
- Activity [1]: inactive

SMILES: Nc1ccc(Cc2n[nH]c(=O)c3ccccc23)cc1
- Activity [1]: inactive

SMILES: CN(C)c1ccc(Cc2n[nH]c(=O)c3ccccc23)cc1
- Activity [1]: inactive

SMILES: O=c1[nH]nc(Cc2ccccc2[N+](=O)[O-])c2ccccc12
- inhibition (PC-3): inactive
- Activity [1]: inactive
- IC50 (Androgen receptor): > 100 µM

SMILES: CNc1ccccc1Cc1n[nH]c(=O)c2ccccc12
- Activity [1]: inactive

SMILES: CS(=O)(=O)Nc1ccccc1Cc1n[nH]c(=O)c2ccccc12
- Activity [1]: inactive

SMILES: O=C(Nc1ccccc1Cc1n[nH]c(=O)c2ccccc12)C(F)(F)F
- Activity [1]: inactive

SMILES: CCN(CC)c1ccc(Cc2n[nH]c(=O)c3ccccc23)cc1
- Activity [1]: inactive

SMILES: CC(=O)Nc1ccccc1Cc1n[nH]c(=O)c2ccccc12
- Activity [1]: inactive

SMILES: O=c1[nH]nc(Cc2c(Cl)cccc2Cl)c2ccccc12
- inhibition (PC-3): inactive
- Activity [1]: inactive
- IC50 (Androgen receptor): 10.9 µM

SMILES: O=c1[nH]nc(Cc2ccccc2F)c2ccccc12
- Activity [1]: inactive

SMILES: CC(C)(O)C(=O)Nc1ccc([N+](=O)[O-])c(C(F)(F)F)c1
- Activity [1]: inactive

SMILES: CN(C)c1ccccc1Cc1n[nH]c(=O)c2ccccc12
- Activity [1]: inactive

SMILES: Oc1nnc(Cc2ccccc2Cl)c2ccccc12
- inhibition (PC-3): inactive
- Activity [1]: inactive
- IC50 (Androgen receptor): 85.4 µM

SMILES: Cc1ccccc1Cc1n[nH]c(=O)c2ccccc12
- Activity [1]: inactive

SMILES: CNc1ccc(Cc2n[nH]c(=O)c3ccccc23)cc1
- Activity [1]: inactive

SMILES: O=c1[nH]nc(Cc2c(Cl)ccc(Cl)c2Cl)c2ccccc12
- inhibition (PC-3): inactive
- Activity [1]: inactive
- IC50 (Androgen receptor): 56.7 µM

SMILES: COc1ccccc1Cc1n[nH]c(=O)c2ccccc12
- Activity [1]: inactive

SMILES: CCN(CC)c1ccccc1Cc1n[nH]c(=O)c2ccccc12
- Activity [1]: inactive

SMILES: O=[N+]([O-])c1ccc(Cc2nnc(O)c3ccccc23)cc1
- Activity [1]: inactive

SMILES: Cc1cccc(C)c1Cc1n[nH]c(=O)c2ccccc12
- inhibition (PC-3): inactive
- Activity [1]: inactive
- IC50 (Androgen receptor): 84.3 µM

SMILES: CCNc1ccccc1Cc1n[nH]c(=O)c2ccccc12
- Activity [1]: inactive

SMILES: O=C(Nc1ccc(Cc2n[nH]c(=O)c3ccccc23)cc1)C(F)(F)F
- Activity [1]: inactive

SMILES: Nc1ccccc1Cc1n[nH]c(=O)c2ccccc12
- inhibition (PC-3): inactive
- Activity [1]: inactive
- IC50 (Androgen receptor): 45.2 µM

SMILES: O=c1[nH]nc(Cc2c(F)cccc2F)c2ccccc12
- Activity [1]: inactive

SMILES: O=c1[nH]nc(Cc2ccccc2C(F)(F)F)c2ccccc12
- Activity [1]: inactive

SMILES: CC(=O)Nc1ccc(Cc2n[nH]c(=O)c3ccccc23)cc1
- Activity [1]: inactive

SMILES: CS(=O)(=O)Nc1ccc(Cc2n[nH]c(=O)c3ccccc23)cc1
- Activity [1]: inactive

SMILES: CCNc1ccc(Cc2n[nH]c(=O)c3ccccc23)cc1
- Activity [1]: inactive
